The source made the active and inactive calls. The calls are words filed in the database; no cut-off is given here.
Key:
HL-60 [1] = test: Induction of autophagy in human HL-60 cells assessed as increase in LC3-II protein level at 10 uM in presence of chloroquine […] by Immunoblotting analysis; format: functional, cell-based
[2] = Induction of Pro-apoptosis in human HL-60 cells assessed as increase in apoptotic cells at 10 uM after 48 hrs by Annexin-V/PI-staining based flow cytometry; format: functional
HL-60 [3] = test: Induction of autophagy in human HL-60 cells assessed as increase in LC3-II protein level at 10 uM measured up to 1 hr by Immunoblotting analysis; format: functional, cell-based
HL-60 [4] = test: Induction of autophagy in human HL-60 cells assessed as increase in p62 protein level at 10 uM […] by Immunoblotting analysis; format: functional, cell-based
Emu-TCL1 = test: Induction of apoptosis in mouse Emu-TCL1 cells model of CLL assessed as mitochondrial membrane depolarization at 10 uM after 48 hrs by TMRM dye based flow cytometric analysis; format: functional, cell-based
Outline: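 Splenocytes from Eμ-TCL1 leukaemic mice were treated with 10 μM or DMSO vehicle for 48 h, then TMRM-loaded. Flow cytometry gave the percentage of TMRM-low cells as mean ± SD (n = 3).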

NIH3T3 = test: Cytotoxicity against mouse NIH3T3 cells assessed as inhibition of cell growth measured after 24 hrs by neutral red uptake assay; format: functional, cell-based; conditions: NIH3T3, 24 h
Outline: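 Neutral red uptake viability test. NIH3T3 fibroblasts or primary human oral epithelial cells were exposed to compound at 0.1 to 120 μM. EC50 was derived, with SD below 5%.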

[5] = molecular target: Nuclear factor NF-kappa-B complex (Homo sapiens) (UniProt Q00653+P19838+Q04206); test: Inhibition of NF-kappaB phosphorylation in human HL-60 cells at 10 uM measured after 2 hrs by Immunoblotting analysis; format: cell-based
Nuclear factor NF-kappa-B complex (Homo sapiens), sequence (P19838 whole entry, looked up): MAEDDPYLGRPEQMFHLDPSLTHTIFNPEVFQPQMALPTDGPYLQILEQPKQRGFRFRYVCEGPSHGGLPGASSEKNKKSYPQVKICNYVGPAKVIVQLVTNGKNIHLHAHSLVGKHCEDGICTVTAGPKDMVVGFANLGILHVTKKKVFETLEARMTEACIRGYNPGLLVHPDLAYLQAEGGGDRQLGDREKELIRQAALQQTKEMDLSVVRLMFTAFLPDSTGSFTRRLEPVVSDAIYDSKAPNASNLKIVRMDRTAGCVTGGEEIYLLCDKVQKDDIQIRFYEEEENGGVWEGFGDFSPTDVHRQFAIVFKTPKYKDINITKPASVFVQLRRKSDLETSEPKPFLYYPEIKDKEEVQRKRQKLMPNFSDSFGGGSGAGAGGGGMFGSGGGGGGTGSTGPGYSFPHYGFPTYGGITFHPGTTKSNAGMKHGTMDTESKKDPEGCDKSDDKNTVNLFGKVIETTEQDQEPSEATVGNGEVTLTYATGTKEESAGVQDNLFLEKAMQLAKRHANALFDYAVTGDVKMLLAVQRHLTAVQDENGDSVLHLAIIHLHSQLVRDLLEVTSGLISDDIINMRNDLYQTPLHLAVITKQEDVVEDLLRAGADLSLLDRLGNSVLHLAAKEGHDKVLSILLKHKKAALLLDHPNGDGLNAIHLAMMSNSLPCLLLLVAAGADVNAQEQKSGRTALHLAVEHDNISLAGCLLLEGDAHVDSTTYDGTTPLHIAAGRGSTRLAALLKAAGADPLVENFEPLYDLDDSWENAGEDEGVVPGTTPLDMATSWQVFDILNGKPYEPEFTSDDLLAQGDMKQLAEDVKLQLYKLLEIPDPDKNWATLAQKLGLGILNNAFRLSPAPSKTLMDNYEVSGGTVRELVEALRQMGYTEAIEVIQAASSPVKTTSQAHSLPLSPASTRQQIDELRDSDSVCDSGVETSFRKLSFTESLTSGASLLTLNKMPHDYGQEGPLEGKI
Nuclear factor NF-kappa-B complex (Homo sapiens), sequence (Q00653 whole entry, looked up): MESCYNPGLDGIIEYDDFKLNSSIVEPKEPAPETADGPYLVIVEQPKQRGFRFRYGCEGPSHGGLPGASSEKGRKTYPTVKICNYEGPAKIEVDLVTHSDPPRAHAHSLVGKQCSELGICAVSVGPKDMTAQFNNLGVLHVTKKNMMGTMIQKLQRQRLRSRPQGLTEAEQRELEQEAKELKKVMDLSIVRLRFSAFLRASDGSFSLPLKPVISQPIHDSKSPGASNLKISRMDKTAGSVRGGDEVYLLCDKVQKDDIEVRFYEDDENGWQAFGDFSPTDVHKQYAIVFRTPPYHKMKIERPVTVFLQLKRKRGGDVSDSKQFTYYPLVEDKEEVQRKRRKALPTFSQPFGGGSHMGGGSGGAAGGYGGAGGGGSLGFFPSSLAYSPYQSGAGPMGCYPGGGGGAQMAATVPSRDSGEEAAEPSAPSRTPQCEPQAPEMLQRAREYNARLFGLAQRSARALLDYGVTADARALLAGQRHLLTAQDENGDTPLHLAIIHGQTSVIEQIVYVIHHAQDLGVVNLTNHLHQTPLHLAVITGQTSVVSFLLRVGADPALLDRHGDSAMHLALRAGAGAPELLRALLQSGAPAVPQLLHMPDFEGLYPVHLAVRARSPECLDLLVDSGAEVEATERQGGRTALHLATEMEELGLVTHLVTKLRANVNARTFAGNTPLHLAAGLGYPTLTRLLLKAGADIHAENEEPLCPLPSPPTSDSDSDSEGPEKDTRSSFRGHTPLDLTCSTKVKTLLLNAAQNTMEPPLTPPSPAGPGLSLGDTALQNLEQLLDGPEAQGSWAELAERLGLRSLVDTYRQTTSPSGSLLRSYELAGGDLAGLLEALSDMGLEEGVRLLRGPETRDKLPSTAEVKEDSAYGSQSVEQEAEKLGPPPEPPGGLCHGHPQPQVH
Nuclear factor NF-kappa-B complex (Homo sapiens), sequence (Q04206 whole entry, looked up): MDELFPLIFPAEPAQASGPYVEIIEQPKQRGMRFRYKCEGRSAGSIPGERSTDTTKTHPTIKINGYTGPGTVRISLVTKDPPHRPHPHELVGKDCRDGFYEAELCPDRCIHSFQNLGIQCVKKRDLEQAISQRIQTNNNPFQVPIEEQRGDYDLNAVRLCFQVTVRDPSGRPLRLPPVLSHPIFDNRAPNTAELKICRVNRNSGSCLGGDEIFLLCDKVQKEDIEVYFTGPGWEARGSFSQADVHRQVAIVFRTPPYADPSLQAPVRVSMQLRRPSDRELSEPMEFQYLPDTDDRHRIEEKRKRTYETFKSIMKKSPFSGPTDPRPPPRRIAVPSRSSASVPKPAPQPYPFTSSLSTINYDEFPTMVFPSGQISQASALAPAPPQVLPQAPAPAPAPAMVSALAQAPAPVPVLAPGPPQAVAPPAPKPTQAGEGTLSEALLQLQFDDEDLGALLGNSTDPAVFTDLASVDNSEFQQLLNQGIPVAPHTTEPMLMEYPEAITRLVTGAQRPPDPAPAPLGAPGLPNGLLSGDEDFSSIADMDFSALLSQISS
Outline: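 HL-60 cells were treated at 10 μM or with DMSO vehicle for 2 h. Phospho-NF-κB and phospho-Erk1/2 were immunoblotted and quantified by densitometry relative to β-tubulin. Data are mean ± SD (n = 2), analysed by one-way ANOVA.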

KYSE-520 cell line [6] = test: Induction of apoptosis in human KYSE520 cells assessed as increase in apoptotic cells at 3 to 10 uM after 72 hrs by Annexin V-FITC/PI staining based flow cytometry method; format: functional, cell-based; conditions: dose 3-10 µM
Outline: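 KYSE-520 cells were treated at 3 and 10 μM for 72 h, then analysed by flow cytometry after Annexin V/PI dual staining.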

KYSE-520 cell line [7] = test: Cytotoxicity against human KYSE520 cells assessed as inhibition of cell growth measured after 72 hrs by alamar blue viability assay; format: functional, cell-based; conditions: KYSE-520, 72 h
Outline: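 KYSE-520 oesophageal cells were exposed to at least 8 increasing concentrations for 48 h or 72 h. Viability was read out to give IC50, as the mean ± SD of at least three independent experiments.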

[8] = Cytotoxicity against human SKGT4 cells assessed as inhibition of cell growth measured after 72 hrs by MTT assay; format: functional, cell-based; conditions: SKGT4, 72 h
Outline: (§1)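 Oesophageal adenocarcinoma lines were exposed to at least 8 increasing concentrations for 72 h. Viability was measured by MTT. IC50 is the mean ± SD of at least three independent experiments.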

SCC-4 [9] = test: Induction of autophagy in human SCC-4 cells assessed as increase in LC3-II to LC3-I ratio at 10 uM incubated for 30 mins in presence of EBSS followed by compound addition and measured after 3 hrs by Western blot analysis; format: functional, cell-based
Outline: (§2)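 SCC4 cells were pre-incubated with or without EBSS for 30 min, then given 10 μM compound, with 10 μM chloroquine as reference, for 3 h. LC3-I/II was assessed by Western blot with GAPDH loading control. The LC3-II/LC3-I ratio came from densitometry, as mean ± SEM of four experiments, with an unpaired one-tailed t-test.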

SCC-4 [10] = test: Induction of autophagy in human SCC-4 cells assessed as increase in LC3-II to LC3-I ratio at 10 uM in absence of EBSS measured after 3 hrs by Western blot analysis; format: functional, cell-based; outline: as §2
OE19 = test: Cytotoxicity against human OE19 cells assessed as inhibition of cell growth measured after 72 hrs by MTT assay; format: functional, cell-based; conditions: OE19, 72 h; outline: as §1
OE33 = test: Cytotoxicity against human OE33 cells assessed as inhibition of cell growth measured after 72 hrs by MTT assay; format: functional, cell-based; conditions: OE33, 72 h; outline: as §1
[11] = Induction of Pro-apoptosis in human HL-60 cells assessed as increase in apoptotic cells at 20 uM after 48 hrs by TMRM dye based flow cytometric analysis; format: functional
[12] = Induction of Pro-apoptosis in human HL-60 cells assessed as increase in apoptotic cells at 50 uM after 48 hrs by TMRM dye based flow cytometric analysis; format: functional
[13] = Induction of Pro-apoptosis in human HL-60 cells assessed as increase in apoptotic cells at 25 uM after 24 hrs by TMRM dye based flow cytometric analysis; format: functional
[14] = Induction of Pro-apoptosis in human HL-60 cells assessed as increase in apoptotic cells at 10 uM after 24 hrs by TMRM dye based flow cytometric analysis; format: functional
SCC-4 [15] = test: Cytotoxicity against human SCC-4 cells assessed as reduction in cell viability measured after 48 hrs by alamar blue viability assay; format: functional, cell-based; conditions: SCC-4, 48 h
Outline: (§3)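 Oral squamous carcinoma cells were exposed for 48 h to at least 8 increasing concentrations. Viability was read by AlamarBlue. IC50 is the concentration that halves viability, taken as the mean ± SD of at least three independent experiments.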

Ca9-22 = test: Cytotoxicity against human Ca9-22 cells assessed as reduction in cell viability measured after 48 hrs by alamar blue viability assay; format: functional, cell-based; conditions: Ca9-22, 48 h; outline: as §3

With `O=C(OC1=C(c2cccc3ncccc23)Oc2cc3ccccc3cc2-n2cccc21)c1cccnc1` the Activity (HL-60 [1]) was “Active”, the Activity [2] was “>=70%” and the Activity (HL-60 [3]) was “Active”. For the same compound, the Activity (HL-60 [4]) was “Active”, the Activity (Emu-TCL1) was “Active” and the EC50 (NIH3T3) was 6000 nM.
In the case of `CC(=O)OC1=C(c2cccc3ncccc23)Oc2cc3ccccc3cc2-n2cccc21`, the inhibition [5] is reported as “Active”, the Activity (HL-60 [1]) is reported as “Active” and the Activity (KYSE-520 cell line [6]) is reported as “Active”. The Activity [2] was “>=70%”, the Activity (HL-60 [3]) was “Active” and the Activity (HL-60 [4]) was “Active”. The IC50 (KYSE-520 cell line [7]) was 138000 nM, the IC50 [8] was 510 nM and the Activity (SCC-4 [9]) was “Active”. The Activity (SCC-4 [10]) was “Active”, the IC50 (OE19) was 730 nM and the Activity (Emu-TCL1) was “Active”. For the same compound, the IC50 (OE33) was 320 nM.
With `CCN(CC)CCCC(C)Nc1ccnc2cc(Cl)ccc12` (stereo not given) the Activity (SCC-4 [9]) was “Active” and the Activity (SCC-4 [10]) was “Active”.
For `CCN(CC)C(=O)OC1=C(c2cccc3ccccc23)Oc2ccc(N3CCN(C)CC3)cc2-n2cccc21`, the Activity [2] was less than 30%, the Activity (Emu-TCL1) was “Active” and the EC50 (NIH3T3) was 5000 nM.
With `CC(=O)OC1=C(c2cccc3ccccc23)Oc2ccc(N3CCN(C(C)=O)CC3)cc2-n2cccc21` the Activity [11] was less than 30% and the Activity [12] was “>=70%”.
In the case of `CC(=O)OC1=C(c2cccc3ccccc23)Oc2cc3c(cc2-n2cccc21)OCCO3`, the Activity [13] is reported as “>=50%”, the Activity [14] is reported as “>=50%” and the EC50 (NIH3T3) is reported as 100 nM.
For `CN(C)C(=O)OC1=C(c2cccc3ccccc23)Oc2ccccc2-n2cccc21`, the IC50 (SCC-4 [15]) was 160 nM, the Activity [2] was “>=70%” and the IC50 (Ca9-22) was 170 nM.
In the case of `CC(=O)OC1=C(c2cccc3ccccc23)Oc2cc3c(cc2-n2cccc21)OCO3`, the Activity [13] is reported as “>=50%”, the Activity [14] is reported as “>=50%” and the EC50 (NIH3T3) is reported as 150 nM.
